Published values from different studies.
Lines come from different studies, so protocols differ.
Target: Serine/threonine-protein kinase MARK2 (MARK2, Homo sapiens, UniProt Q7KZI7)

`O=C(NCCCC1CCCCC1)c1ccc(CNC(=O)c2cnn(-c3ccccc3)c2C(F)(F)F)cc1` has a remaining binding of 100% (cell-free assay; competition with immobilised ligand; 0.1 µM).
With `O=C(Nc1c[nH]nc1C(=O)NC1CCNCC1)c1cc(F)cc(F)c1` the remaining binding was 100% (binding; competition with immobilised ligand; 1 µM).
For `Cc1cnc(Nc2ccc(C(=O)N3CCC(N4CCCC4)CC3)cc2)nc1-c1cc2ccccc2s1`, the remaining binding was 68% (binding; competition with immobilised ligand; 1 µM).
For `COc1cnc(Nc2cccc(S(N)(=O)=O)c2)nc1N1CCN(c2ccccc2)C(=O)C1`, the remaining binding was 100% (binding; competition with immobilised ligand; 1 µM).
The remaining binding of `CCN1CCN(Cc2ccc(C(=O)Nc3ccc(C)c(Oc4ccc5c(c4)CC(=O)N5)c3)cc2C(F)(F)F)CC1` is reported as 100% (binding; competition with immobilised ligand; 1 µM).
For `N[C@H]1CCN(c2nccc(-c3cnn4ncccc34)n2)C1`, the remaining binding was 100% (binding; 1 µM).
For `O=C(Nc1cccnn1)N1CCC(=Cc2cccc(Oc3ccc(C(F)(F)F)cn3)c2)CC1`, the remaining binding was 100% (cell-free assay; competition with immobilised ligand; 1 µM).
`O=C(NCCCN1CCOCC1)c1ccc(Nc2ncc(Cl)c(-c3ccc(Cl)s3)n2)cc1` has a remaining binding of 74% (binding; competition with immobilised ligand; 1 µM).
The remaining binding of `C[C@H](NC(=O)c1cnc2n1[C@](C)(Cc1ccc(C#N)cc1)C(=O)N2c1cc(Cl)c(F)c(Cl)c1)C(=O)NC1(c2ccccn2)CC1` is reported as 100% (cell-free assay; competition with immobilised ligand; 1 µM).
For `CN(C)c1nccc(-c2cnc3ncccn23)n1`, the remaining binding was 100% (binding; 1 µM).
With `C=CC(=O)N1CCC(C(=O)NCC(=O)N2CCN(c3nc(-c4cnc(N)nc4C(F)F)nc(N4CCOCC4)n3)CC2)CC1` the remaining binding was 90% (binding; competition with immobilised ligand; 1 µM).
`O=C(c1ccc(Nc2nccc(-c3cc4ccccc4s3)n2)cc1)N1CCC(N2CCCC2)CC1` has a remaining binding of 91% (binding; competition with immobilised ligand; 1 µM).
`c1cncc(-c2cccc(Nc3nccc(NC4CCCCC4)n3)c2)c1` gave a remaining binding of 81% (binding; competition with immobilised ligand; 10 µM).
`CCc1ccccc1C(=O)Nc1n[nH]c2c(C)c(F)c(C3C(C#N)=C(C)N(C)C(C)=C3C#N)cc12` has a remaining binding of 40% (cell-free assay; competition with immobilised ligand; 1 µM).
For `CN(CCCC(F)(F)F)c1nccc(-c2cnn3ncccc23)n1`, the remaining binding was 100% (binding; 1 µM).
`C[C@H](c1ccnc(Nc2nc3ccc(-c4cc(N(C)C)ncn4)cc3[nH]2)c1)N1CCN(C(=O)CC(F)(F)F)CC1` has a remaining binding of 100% (cell-free assay; competition with immobilised ligand; 0.1 µM).
`c1cnn2ncc(-c3ccnc(N4CCC45COC5)n3)c2c1` has a remaining binding of 63% (binding; 1 µM).
For `COc1ncc2cc3ccccc3nc2c1C#N`, the remaining binding was 97% (cell-free assay; competition with immobilised ligand; 5 µM).
The remaining binding of `CN(C)c1nccc(-c2cnn3ncccc23)n1` is reported as 96% (binding; 1 µM).
With `CNC(=O)[C@@H]1CC[C@@H](n2c(-c3ccc4cnccc4c3)nc3ccc(C(=O)NCc4cccc(C(N)=O)c4)cc32)C1` the remaining binding was 100% (binding; competition with immobilised ligand; 1 µM).
With `C[C@H]1CCN(c2nccc(-c3cnn4ncccc34)n2)C1` the remaining binding was 100% (binding; 1 µM).
The remaining binding of `CS(=O)(=O)NCC[C@H](NC(=O)c1cncc2c1cnn2-c1ccc(F)cc1)c1ccnc(S(C)(=O)=O)c1` is reported as 75% (cell-free assay; competition with immobilised ligand; 1 µM).
